In ChEMBL document CHEMBL4118144, “Design, Synthesis, and Testing of Potent, Selective Hepsin Inhibitors via Application of an Automated Closed-Loop Optimization Platform” (J Med Chem, 2018):
Calls of active or inactive are those of the source.

Tests used:
Assay type in all cases: cell-based
Serine protease hepsin [1] = target: T1, Serine protease hepsin (Homo sapiens, UniProt P05981); test: Inhibition of doxycycline induced hepsin-mediated loss of desmosomal junctions in human MCF10A cells at 1 to 10 uM preincubated for 30 mins followed by doxycycline addition measured after 6 hrs by desmoglein 2 staining-based confocal immunofluorescence microscopic analysis
Procedure, shortened: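 MCF10A-Indu20-hepsin cells on coverslips pretreated 30 min with 1 or 10 µM compound or DMSO, then 100 ng/mL Dox for 6 h. Desmoglein 2 immunofluorescence: continuous pericellular staining scored positive, discontinuous or absent scored negative. Cells counted in 10 fields per treatment across three biological replicates; reported as percentages.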

Serine protease hepsin [2] = target: T1, Serine protease hepsin; test: Inhibition of doxycycline induced hepsin-mediated conversion of Pro-HGF into active form in human MCF10A cells assessed as decrease in MET phosphorylation (Tyr1243/1245) at 1 to 10 uM preincubated for 30 mins followed by recombinant human pro-HGF addition measured after 30 mins by immunoblot method
Procedure, shortened: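 Dox-induced MCF10A-Indu20-hepsin cells given DMSO or inhibitor for 30 min, then 50 ng/mL recombinant human Pro-HGF; MET phosphorylation (Tyr1243/1245) detected by immunoblotting.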

Serine protease hepsin [3] = target: T1, Serine protease hepsin; test: Inhibition of hepsin-mediated conversion of Pro-HGF into active form in human Hs578T cells assessed as decrease in MET phosphorylation at 1 uM preincubated for 30 mins followed by recombinant human pro-HGF addition measured after 30 mins by immunoblot method
Procedure, shortened: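 Hs578T or HCC1937 breast cells incubated with DMSO or inhibitor, then 50 ng/mL recombinant human Pro-HGF added; MET pathway activation (phospho-MET) assessed by immunoblotting.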

Measured: inhibition

T1 sequence (P05981 1-162 limits assumed): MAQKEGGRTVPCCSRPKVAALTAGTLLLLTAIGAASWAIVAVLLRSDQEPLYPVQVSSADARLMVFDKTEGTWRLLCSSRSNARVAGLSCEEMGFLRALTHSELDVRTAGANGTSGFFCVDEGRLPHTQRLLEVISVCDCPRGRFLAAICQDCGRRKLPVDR
T1 sequence (P05981 163-417 limits assumed): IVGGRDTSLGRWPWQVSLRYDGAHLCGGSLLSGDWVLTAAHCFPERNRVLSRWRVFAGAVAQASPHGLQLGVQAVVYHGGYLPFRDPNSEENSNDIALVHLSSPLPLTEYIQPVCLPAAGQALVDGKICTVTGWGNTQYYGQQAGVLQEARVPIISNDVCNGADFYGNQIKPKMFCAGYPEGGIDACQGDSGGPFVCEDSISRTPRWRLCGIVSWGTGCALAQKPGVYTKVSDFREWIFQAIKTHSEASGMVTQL

Cc1ccc(S(=O)(=O)N[C@@H](C(=O)Nc2ccc(C(=N)N)cc2)c2ccccc2)cc1
active: Serine protease hepsin [1] | Serine protease hepsin [2] | Serine protease hepsin [3]
